In the RNAGym collection of RNA variant scans (doi:10.1101/gad.245936.114) one finds nonsense suppression data, which are given here for 167 variants.

B1: tRNA (parent)
chain: CUCUCGGUAGCCAAGUUGGUUUAAGGCGCAAGACUUUAAUUUAUCACUACGAAAUCUUGAGAUCGGGCGUUCGACUCGCCCCCGGGAGAUUUUUUCCUCGAGCAA

Variants at the floor of the assay were thinned out. Bounds are passed on as bounds.

Variants of B1 are the subject of the data set. The experiment in a line: nonsense suppression (GFP-seq) (ratio to wild type); higher = more function; SUP4oc tRNA, yeast GFP reporter sort-seq. An outline of the steps:
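Yeast were grown in raffinose/galactose medium with 80 mg/L adenine, each strain bearing a genome-integrated ochre-suppressor tRNA variant from a ~3% random-mutation library, a galactose-driven GFP ochre reporter, and RFP. After sorting into GFP/RFP bins, every bin was sequenced on an Illumina platform at phred ≥30. The GFPSEQ value, a measure of nonsense suppression, is the weighted bin median GFP/RFP relative to the unmutated parent tRNA, using each variant's estimated cell share per bin as the weight. Only variants with ≥100 reads and ≥30 cells were included.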
As to C11G U20C G25U U63G C75A G78C, the nonsense suppression is not above 0.026.
The result for C11U C12A G88A reads not above 0.026; that for G10A A24C G85U, not above 0.026; that for A9G C29U C75G, 0.252.
For the variant A9G C82U, the nonsense suppression is 0.531.
To A9U A30G belongs 0.0995; to C12U A54U, 0.229.
Regarding C12U A54G, the nonsense suppression was found to be 0.0372.
Take C12U A54C: the nonsense suppression came to 0.0512.
With A9G A54U, the nonsense suppression was 0.196.
Consider A9G A54C, for which the nonsense suppression is 0.207.
The result for A9U A31G reads 0.193; that for G10A G32C, not above 0.026.
The result for G10U C29A reads not above 0.026; that for C12U A24U U71G, not above 0.026.
To A9U U21G U22C belongs not above 0.026; to A9U A54G, 0.0306.
For the variant A9U A54U, the nonsense suppression was 0.222.
On to A9U A54C, for which the nonsense suppression turned out to be 0.0503.
Take C11G U17C U21C U63C: the nonsense suppression was not above 0.026.
With G10U C77G, the nonsense suppression was not above 0.026.
As for G10C A13G G15A U57C, the nonsense suppression is not above 0.026.
Take G10A G85U: the nonsense suppression was not above 0.026.
The result for G10A A31C reads not above 0.026.
To C12U A60U belongs 0.723; to C12U A60G, 0.406.
To G10U A14U belongs 0.19; to A9G G10U C80U A87C, not above 0.026; to C12A G18U U70C G88U, not above 0.026.
Regarding C12G G15A G19U, the nonsense suppression is not above 0.026.
To A9U A13U belongs 0.819; to A9U U57G G65C, not above 0.026; to A9U C72G, 0.0446.
The result for A9G U22A reads 0.212; that for A9G U22C, 0.323; that for A9G U22G, 0.254.
To A9U A13U A24G belongs 0.212; to G10A C56U G73A, not above 0.026.
Regarding G10A U58A A62G U70A, the nonsense suppression was not above 0.026.
The result for G10C G15C G32U U63A reads not above 0.026; that for C11G U16G G66A, not above 0.026.
On to C11U G84C A89C, for which the nonsense suppression is not above 0.026.
The result for G10C G26A G65A A87U reads not above 0.026.
As to C11G C29G G61U, the nonsense suppression is not above 0.026.
As for C12G U71G, the nonsense suppression was 0.859.
For the variant C12U A31G G65A, the nonsense suppression was not above 0.026.
To C11G U35C A74U C82A belongs not above 0.026.
With C12A A24C, the nonsense suppression was 0.035.
The result for A9U C12G U35G C72A reads not above 0.026.
The result for A9U reads 0.802; that for G10U G32C, not above 0.026.
For the variant A9U A33G, the nonsense suppression was 0.0334.
The result for G10A C27U reads not above 0.026; that for C12G A33U, not above 0.026; that for A9G G10A, 0.0344.
On to A9G G10U, for which the nonsense suppression came to 0.0476.
On to G10U C27A, for which the nonsense suppression was 0.119.
To C11U G18U U58G belongs not above 0.026; to C12U C75G, 1.23; to C11A A30G, 0.0331.
On to C11A A30C U57A, for which the nonsense suppression was not above 0.026.
To G10C C56G U71G belongs not above 0.026; to A9U G15A, 0.0449.
To C12A A89G belongs not above 0.026; to A9U C12U, 0.29; to C12U C79U, 0.205.
In the case of A9G U17C U22C, the nonsense suppression is 0.133.
To G10U C27U C29A A60C U76G belongs not above 0.026.
With C11G C72G, the nonsense suppression was not above 0.026.
Take A9G U55C: the nonsense suppression was found to be 0.245.
As to A9G C11U G61C, the nonsense suppression is not above 0.026.
The result for G10C G15U A33U reads not above 0.026; that for A9G A31G, 0.259; that for G10U A13C, 0.0296.
Regarding C11U, the nonsense suppression was not above 0.026.
Regarding C11G A33G, the nonsense suppression is not above 0.026.
As for A9G G84A, the nonsense suppression worked out at 0.0699.
The result for A9G G84U reads 0.0539.
The result for G10C C29G C79U reads not above 0.026.
The result for A9U A60U reads 0.0653; that for G10U A31G, not above 0.026.
Consider C11U G18U A60G, for which the nonsense suppression is not above 0.026.
As for C12G A33U U55C C72A G73A U76C, the nonsense suppression is not above 0.026.
As to C11G A23G C34A C81U, the nonsense suppression was not above 0.026.
Consider G10C C79U, for which the nonsense suppression is not above 0.026.
As to A9G U76G C80G, the nonsense suppression was not above 0.026.
To C11G C34A U63A G65C belongs not above 0.026.
Regarding A9U G10A, the nonsense suppression stood at 0.0292.
The result for G10U A54C G86C reads not above 0.026; that for C12G A14G A33G, not above 0.026.
To C11U G78U belongs not above 0.026; to C11G U16G U58A G61A G67C, not above 0.026.
Turning to A9U C11G C68A, the nonsense suppression is not above 0.026.
The result for A9U U20G reads 0.12.
C11A U58A G69A: the nonsense suppression is not above 0.026.
The result for G10A C64G reads not above 0.026; that for A9G G15U, 0.0374; that for A9G G15C, 0.173.
For C11U G18A, the nonsense suppression is not above 0.026.
Regarding A9G U17A, the nonsense suppression was 0.92.
As to A9G U17C, the nonsense suppression came out at 0.113.
As for C11G A13U A62C, the nonsense suppression is not above 0.026.
The result for A9G A30U reads 0.163; that for A9G A30G, 0.466; that for G10U G18A C75U, not above 0.026.
For C12A G61C G66C, the nonsense suppression is not above 0.026.
The result for C11G A24U A62C C68G reads not above 0.026; that for G10A A60C G66C G78A, not above 0.026; that for C12U C29U, 0.206.
Regarding A9G A14C A54G, the nonsense suppression was not above 0.026.
For C11U C68A U76C C83G, the nonsense suppression is not above 0.026.
A9U A24G: the nonsense suppression worked out at 0.0422.
To A9U G84A belongs 0.138; to A9U G84U, 0.0747; to C11A U16C, not above 0.026.
The result for C11G G26C reads 0.359.
G10A G78A: the nonsense suppression amounted to 0.0314.
To G10A G78U belongs 0.0324; to A9G U16C G18U, not above 0.026.
Turning to C11A G25C G61C, the nonsense suppression is not above 0.026.
The result for A9U U57G C77A G85A reads not above 0.026; that for C11U A31G C77G, not above 0.026; that for C11U G61C, 0.0829.
To A9U G28U A62G U71G belongs not above 0.026; to C11U G18C U20G U76G, not above 0.026; to A9G A30U U58A, 0.23.
As for A9U U35G G73A A74U, the nonsense suppression is not above 0.026.
A9G C29U: the nonsense suppression amounted to 0.2.
To C12U C29G U35A belongs not above 0.026; to C12U A13G U21A, 0.0262.
The result for C12U A23C G78C reads not above 0.026; that for C12A G32C U57G, not above 0.026; that for A9U C12A A13C C72U C79A, not above 0.026.
Turning to C12G C27U, the nonsense suppression was not above 0.026.
With C12G U70A, the nonsense suppression was not above 0.026.
As for C11U G32U G69C G85C, the nonsense suppression was not above 0.026.
The result for G10U C27A G85A reads 0.159; that for C11U A24G G26C U71A, not above 0.026; that for G10C G26U G86A G88A, not above 0.026.
The result for C11U A33G A74C C83A reads not above 0.026; that for A9U G19C G65C A74C, not above 0.026; that for A9G C11U, 0.0313.
C12U C27U: the nonsense suppression was 0.121.
Consider C11U A23G A31G U76A, for which the nonsense suppression was not above 0.026.
To C12U C27U G61C belongs not above 0.026.
To G10C G19U C64G belongs not above 0.026; to G10C U35A G66C G85U, not above 0.026; to G10A G32C G88C, not above 0.026.
The result for C12U A31G C77G reads not above 0.026.
Regarding C11U A24U, the nonsense suppression amounted to 0.031.
To C11U U22C belongs 0.0289; to C11U C56G G73C G78A C79G, not above 0.026.
As for A9G A30G G61A, the nonsense suppression turned out to be 0.291.
As for A9G G61C, the nonsense suppression is 1.06.
A9G G61U: the nonsense suppression was 1.1.
The result for G10A A33C C34U reads not above 0.026; that for G10A A13C, 0.0618; that for C11G G66A G69C, 0.0424.
On to C12A U35A C81G, for which the nonsense suppression is not above 0.026.
The result for G10C A24U A30G A33U U55A C80U reads not above 0.026.
The result for C12A G18U G66A U70C C77G C83U reads not above 0.026; that for A9U G25U, not above 0.026.
As for C12G U16C A23G, the nonsense suppression came to 0.207.
Take C11A G61A: the nonsense suppression is 0.22.
In the case of A9G A33C G66U, the nonsense suppression was not above 0.026.
With C12U A23G, the nonsense suppression came to 0.0776.
To C11U C27G A74G belongs not above 0.026.
